Results as given in PubChem BioAssay.
The source made the active and inactive calls.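 Rule for the calls, unless noted: active = inhibition at or above 50% relative to wild type and mutant plate controls; inactive = inhibition below 50%.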

How the values were obtained:
[1] = inhibitors of TNFa-induced NFkB p65 translocation, primary screen, imaging, HUVEC, MLSMR starter and 10KST1 sets (AID 438;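 active = inhibition above 20% together with a positive visual image hit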;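 note: compound added about 3h40 before a 20 min TNFalpha stimulation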;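 for inhibition: signal is the nuclear over cytoplasmic p65 intensity ratio per well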); settings: HUVEC TNFa-induced p65 nuclear translocation; cell count: measured here: nuclei count (cytotoxicity indicator), at 2.08 µM; inhibition: at 2 µM, stronger effect = higher value, 0% TNFa-plus-vehicle, 100% no-TNFa wells
[2] = endothelial E-selectin expression blockers – imaging, HUVEC, immunofluorescence, MLSMR starter and 10KST1 sets, primary screen (AID 487;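 active = visually confirmed hit in the image check and inhibition above 20%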;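 for inhibition: signal is fraction of cell area covered by stained E-selectin grains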;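 for nuclei count: 100% = median nuclei count of all wells on the same plate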); settings: HUVEC TNFalpha-induced E-selectin immunofluorescence imaging, at 2 µM; inhibition: stronger effect = higher value; nuclei count: measured here: cell number, toxicity
[3] = Primary imaging screen for DUSP6 inhibitors that restore phospho-Erk in transfected HeLa cells, chemical complementation (AID 609;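 active = compounds giving at least 50% inhibition in the cell-based MKP-3 phosphatase rescue imaging test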;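 for inhibition: phospho-Erk level distribution per well compared with pooled transfected vehicle control wells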); settings: HeLa MKP-3 transfected, phospho-Erk imaging KS statistic, at 10 µM, cells stimulated with TPA for 15 min
[4] = target: Dual specificity protein phosphatase 6 (Homo sapiens) (UniProt Q16828); assay: as above; settings: HeLa MKP-3 transfected, phospho-Erk imaging KS statistic; at 10 µM; stronger effect = higher value; cells stimulated with TPA for 15 min
[5] = target: Voltage-gated potassium channel subunit beta-2 (Rattus norvegicus) (UniProt P62483); assay: inhibitors of rat Kvbeta2 reductase activity – biochemical, NADPH fluorescence, primary screen (AID 622;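 active = fluorescence slope higher than the sample average by over 3 SD, cut at about -0.22 in these data, passing the limit was not always enough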;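 note: slope of raw intensity against log time taken from 70 to 1610 s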); settings: recombinant KvBeta, 4-cyanobenzaldehyde reduction, at 10 µM, stronger effect = higher value
[6] = target: Voltage-gated potassium channel subunit beta-2 (Rattus norvegicus) (UniProt P62483); assay: enhancers of rat Kvbeta2 NADPH turnover – biochemical, NADPH fluorescence, primary screen (AID 623;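 active = NADPH fluorescence slope more negative than the mean of all samples by about 3 SD, 99.7% confidence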;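 note: fluorescence intensity change per second fitted from 20 to 320 s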); settings: Recombinant KvBeta, NADPH fluorescence decrease slope, 10 min; at 10 µM; stronger effect = lower value
[7] = target: Muscarinic acetylcholine receptor M4 (Homo sapiens) (UniProt P08173); assay: M4-linked GIRK flux change, two-sided – cell-based, HEK293 M4/GIRK, thallium flux, BTC-AM, M4 allosteric agonist project, primary screen (AID 625;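 active = fluorescence slope after compound addition differing from the mean of all tested samples at 99.7% confidence, mostly higher but some lower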;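 note: thallium influx through GIRK channels coupled to M4 in HEK293 cells with BTC-AM dye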); settings: at 10 µM, actives lie on both sides
How it was run: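 assay system = HEK293 cells with M4 receptor and GIRK channels | medium = pH 7.3 thallium assay buffer | doses = 10 µM final, single point | timing = cells overnight at 37 °C, BTC-AM loading 1 h, reads 2 min total | signal = BTC-AM fluorescence, 1 Hz kinetic reads | read-out = post-addition slope, 15–24 s, of baseline-normalized fluorescence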

[8] = inhibitors of larval lipid processing in zebrafish, primary screen, whole organism, PED6 fluorescence, gall bladder and intestine (AID 686;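 active = a full or partial loss of lipid-probe fluorescence in the fish gall bladder, intestine or both, judged by eye; inactive = no fluorescence loss, or compound toxic to the fish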;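 note: larvae 5 to 7 days old with five fish per well; signal comes from phospholipase A2 cleavage of quenched PED6 carried via bile; overnight exposure to compound and PED6 before scoring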); settings: Zebrafish larvae PED6 lipid processing, fluorescence scoring; screened at 20 µM (by protocol)
How it was run: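 Also added: quenched phospholipase substrate PED6, 100 nM final, ingested by larvae; System: zebrafish larvae, 5-7 d; Quantity: 5 larvae per well; Compound: 20 µM single dose; Schedule: overnight compound and PED6 incubation; Read-out: visual per-well fluorescence inhibition score; Measured by: By-eye fluorescence microscopy; Medium: E3.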

[9] = loss of swimming-algae plug formation – whole organism, Chlamydomonas reinhardtii, WT vs cilia-less mutant, absorbance, 96-well, primary screen (AID 463189); settings: Chlamydomonas reinhardtii gravitaxis, OD600 absorbance, 2 days; at 10 µM; stronger effect = higher value;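 note: 0% = wild type cc124 cells in DMSO and 100% = ciliumless bld1 mutant cells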
[10] = measured here: cell density z-score
[11] = measured here: nuclear c-Myc green intensity z-score
[12] = measured here: nuclear pErk red intensity z-score, stronger effect = higher value

Muscarinic acetylcholine receptor M4 (Homo sapiens), sequence (P08173 whole entry, looked up): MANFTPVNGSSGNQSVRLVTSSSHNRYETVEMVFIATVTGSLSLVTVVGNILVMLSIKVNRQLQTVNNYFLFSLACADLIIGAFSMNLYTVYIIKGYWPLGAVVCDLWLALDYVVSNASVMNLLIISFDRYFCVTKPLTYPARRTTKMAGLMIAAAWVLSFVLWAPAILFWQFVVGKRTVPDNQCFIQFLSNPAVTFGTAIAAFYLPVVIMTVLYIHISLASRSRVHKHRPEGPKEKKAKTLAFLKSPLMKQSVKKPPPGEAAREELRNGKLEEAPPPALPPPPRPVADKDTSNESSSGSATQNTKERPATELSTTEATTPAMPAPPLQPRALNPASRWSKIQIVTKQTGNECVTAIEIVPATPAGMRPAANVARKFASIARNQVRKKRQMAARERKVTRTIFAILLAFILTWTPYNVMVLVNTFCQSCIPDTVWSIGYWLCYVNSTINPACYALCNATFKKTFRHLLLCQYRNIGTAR
Voltage-gated potassium channel subunit beta-2 (Rattus norvegicus), sequence (P62483 whole entry, looked up): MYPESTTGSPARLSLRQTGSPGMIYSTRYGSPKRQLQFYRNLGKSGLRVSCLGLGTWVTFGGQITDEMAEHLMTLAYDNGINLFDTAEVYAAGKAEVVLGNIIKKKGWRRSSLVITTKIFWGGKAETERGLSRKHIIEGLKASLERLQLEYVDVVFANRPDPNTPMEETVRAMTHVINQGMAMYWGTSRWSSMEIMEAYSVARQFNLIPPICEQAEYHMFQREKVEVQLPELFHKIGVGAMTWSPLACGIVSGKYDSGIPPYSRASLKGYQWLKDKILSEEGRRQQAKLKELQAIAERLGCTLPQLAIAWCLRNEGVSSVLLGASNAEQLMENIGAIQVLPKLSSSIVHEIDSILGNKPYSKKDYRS
Dual specificity protein phosphatase 6 (Homo sapiens), sequence (Q16828 whole entry, looked up): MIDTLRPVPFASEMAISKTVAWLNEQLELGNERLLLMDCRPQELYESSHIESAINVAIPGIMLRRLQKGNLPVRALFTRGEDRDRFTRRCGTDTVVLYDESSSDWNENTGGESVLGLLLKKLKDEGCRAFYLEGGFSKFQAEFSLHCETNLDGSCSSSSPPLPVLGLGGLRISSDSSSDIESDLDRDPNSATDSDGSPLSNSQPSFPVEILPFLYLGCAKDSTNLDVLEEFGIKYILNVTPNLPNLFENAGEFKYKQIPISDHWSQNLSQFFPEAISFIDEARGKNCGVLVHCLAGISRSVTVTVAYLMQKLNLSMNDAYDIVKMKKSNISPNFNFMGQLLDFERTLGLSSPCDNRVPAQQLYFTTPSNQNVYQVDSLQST

Structure (SMILES)	cell count [1]	inhibition [1]	inhibition [2]	nuclei count [2]	z-score [3, 10]	z-score [3, 11]	z-score [3, 12]	inhibition [4]	fluorescence slope [5]	NADPH fluorescence slope [6]	fluorescence slope [7]	outcome [8]	inhibition [9]
Clc1ccc(-n2ncc3c(NCc4ccccn4)ncnc32)cc1	537	-14.9% (inactive)	6.6% (inactive)	106%	-1.8	2.08	-1.64	1.42% (inactive)	-0.374 (inactive)	5.6e-06 (inactive)	0.0062 (inactive)	inactive	0.96% (inactive)
C=CCN1C(=O)CC(C(=O)NC)SC1=Nc1ccc(C(=O)OCC)cc1 (stereo not given)	634	12.2% (inactive)	-19.2% (inactive)	105%	-0.632	0.636	-0.397	-2.09% (inactive)	-0.407 (inactive)	-5.9e-05 (inactive)	0.00387 (inactive)	inactive	6.38% (inactive)
Cc1cccc(C)c1OCC(=O)Nc1cccc(-c2nnc(-c3ccccc3)o2)c1	634	-2.9% (inactive)	27.8% (inactive)	82.9%	-2.16	1.5	0.715	-9.53% (inactive)	-0.492 (inactive)	-4.2e-05 (inactive)	0.00887 (inactive)	inactive	-17.1% (inactive)
Cc1cc(C)n(C2CCCCC2OC(=O)c2ccccc2)n1 (stereo not given)	526	-10% (inactive)	-95% (inactive)	129%	-0.506	0.334	-1.55	9.91% (inactive)	-0.381 (inactive)	2e-06 (inactive)	0.00464 (inactive)	inactive	-9.73% (inactive)
C=CCN(C(=O)CCC(=O)O)C1CC(=O)N(c2ccc(OC)cc2)C1=O (stereo not given)	549	0.4% (inactive)	17.4% (inactive)	97.5%	1.91	0.0386	-1.01	14.7% (inactive)	-0.482 (inactive)	-3.4e-05 (inactive)	0.005 (inactive)	inactive	-19.1% (inactive)
O=C(CN1C(=O)c2ccccc2C1=O)OCN1C(=O)c2ccccc2C1=O	494	-4.5% (inactive)	-52.7% (inactive)	125%	0.289	0.0514	-0.238	3.97% (inactive)	-0.348 (inactive)	-2.7e-06 (inactive)	0.00658 (inactive)	inactive	-6.56% (inactive)
CCCC1Cc2c(sc3nc(SC)nc(N)c23)CO1 (stereo not given)	489	-14.7% (inactive)	27.8% (inactive)	170%	-0.331	0.0787	0.594	-3.97% (inactive)	-0.47 (inactive)	-4.4e-05 (inactive)	0.00573 (inactive)	inactive	27.7% (inactive)
COc1ccc(C(=O)CCN2CCCCCC2)cc1	387	-7.4% (inactive)	-32.1% (inactive)	148%	-0.26	-0.113	-0.00775	5.42% (inactive)	-0.438 (inactive)	-0.000102 (inactive)	0.00485 (inactive)	inactive; toxic	-0.057% (inactive)
NC(=O)C1CCN(CCC(=O)Nc2ccc(Br)cc2)CC1	619	-14.3% (inactive)	-30.8% (inactive)	163%	0.663	-1.51	0.0444	7.42% (inactive)	-0.426 (inactive)	-5.4e-05 (inactive)	0.00492 (inactive)	inactive	44% (inactive)
COc1ccccc1-c1nnc2n1N=C(c1ccc(O)c(O)c1)CS2	485	50.9% (active)	-490% (inactive)	70.4%	1.36	-1.29	-0.603	-6.48% (inactive)	-0.429 (inactive)	-1.7e-05 (inactive)	0.00474 (inactive)	inactive	-2.32% (inactive)
CC1(C)Cc2c(C#N)c(SCc3nc4ccccc4[nH]3)nc(N3CCOCC3)c2CO1	464	-6.9% (inactive)	-111% (inactive)	99.1%	-1.63	0.58	-0.0845	3.97% (inactive)	-0.39 (inactive)	1.4e-05 (inactive)	0.00539 (inactive)	inactive	-18.5% (inactive)
CC(NC(=O)CSc1nc2c(cc1C#N)CN(C)CC2)c1ccccc1 (stereo not given)	739	5.9% (inactive)	-3.5% (inactive)	170%	0.748	-0.601	-0.682	6.04% (inactive)	-0.429 (inactive)	-3.9e-05 (inactive)	0.00365 (inactive)	inactive	11.3% (inactive)
CCCn1nc(Oc2nc(SC)nc(N(C)C)n2)ccc1=O	340	-6.1% (inactive)	-38% (inactive)	91.9%	1.7	-0.0746	-1.32	16.1% (inactive)	-0.491 (inactive)	3.6e-05 (inactive)	0.00516 (inactive)	inactive	-11.7% (inactive)
Cc1ccc(-c2n[nH]c(=O)c3ccccc23)cc1S(=O)(=O)NCCN1CCOCC1	449	-1.8% (inactive)	-80.2% (inactive)	160%	-0.696	0.423	0.442	-3.95% (inactive)	-0.41 (inactive)	-4.4e-05 (inactive)	0.00462 (inactive)	inactive	19.7% (inactive)
Cc1ccc(OCC(O)CNS(=O)(=O)c2ccccc2C(=O)O)cc1 (stereo not given)	625	-11.3% (inactive)	-18.3% (inactive)	152%	0.248	0.991	-0.853	21.4% (inactive)	-0.412 (inactive)	-2.6e-05 (inactive)	0.00639 (inactive)	inactive	-7.23% (inactive)
FC(F)(F)c1cccc(N2CCc3cn[nH]c32)c1	690	2.2% (inactive)	-30.9% (inactive)	178%	0.755	0.954	0.248	15.9% (inactive)	-0.48 (inactive)	-6.5e-05 (inactive)	0.00449 (inactive)	inactive	-4.32% (inactive)
CC1(C(=O)CSc2nc3ccccc3[nH]2)CCC(=O)O1 (stereo not given)	631	-2% (inactive)	-8.2% (inactive)	115%	-2.03	-0.005	-0.394	-13.3% (inactive)	-0.508 (inactive)	-1.8e-05 (inactive)	0.0059 (inactive)	inactive	0.18% (inactive)
CCN(CC)CCN1C(=O)C(=O)/C(=C(/O)c2c(C)[nH]c(C(=O)OC)c2C)C1c1ccccc1 (stereo not given)	727	-3.9% (inactive)	-88% (inactive)	165%	0.278	0.96	0.24	-11.9% (inactive)	-0.485 (inactive)	-4.8e-05 (inactive)	0.0049 (inactive)	inactive	13.3% (inactive)
O=C(CC(c1ccc(F)cc1)c1ccco1)N1CCCC1 (stereo not given)	494	-4% (inactive)	-36.9% (inactive)	182%	-0.749	0.895	-0.708	9.91% (inactive)	-0.404 (inactive)	-1.7e-05 (inactive)	0.00541 (inactive)	inactive	-1.73% (inactive)
Oc1ccc2ccccc2c1C=NC12CN3CCN(CN(C3)C1)C2	349	-5.7% (inactive)	-45.1% (inactive)	163%	-0.271	0.531	0.781	-2.59% (inactive)	-0.436 (inactive)	-0.000124 (inactive)	0.00489 (inactive)	inactive	1.64% (inactive)
Cn1c(=O)c2c(nc(Oc3ccc4c(c3)OCO4)n2Cc2ccc(Br)cc2)n(C)c1=O	619	8.1% (inactive)	-44% (inactive)	123%	0.319	-0.507	0.317	7.93% (inactive)	-0.562 (inactive)	-3.8e-05 (inactive)	0.00702 (inactive)	inactive	29.5% (inactive)
CC1(C)CCN(Cc2ccccc2)C1CC#N (stereo not given)	572	-1.7% (inactive)	-7.9% (inactive)	134%	-0.215	-0.992	0.527	3.97% (inactive)	-0.353 (inactive)	8.5e-06 (inactive)	0.00545 (inactive)	inactive	34.2% (inactive)
O=C(NCCc1ccccc1)/C(=N\O)c1ccccc1	555	-5.6% (inactive)	19.1% (inactive)	182%	1.61	-1.77	-0.308	13.9% (inactive)	-0.404 (inactive)	-8.5e-06 (inactive)	0.00486 (inactive)	inactive	2.81% (inactive)
CN(CCCCCNC(=O)/C=N/O)Cc1ccccc1	661	-11.4% (inactive)	-47.5% (inactive)	99.4%	-0.0258	0.279	-0.452	5.35% (inactive)	-0.537 (inactive)	-6.5e-05 (inactive)	0.00725 (inactive)	inactive	27.9% (inactive)
CCC(NC(=O)Nc1nccs1)(C(F)(F)F)C(F)(F)F	600	-9% (inactive)	21.5% (inactive)	89%	0.356	1.04	-0.804	-11.4% (inactive)	-0.475 (inactive)	-3.1e-05 (inactive)	0.0066 (inactive)	inactive	-12.6% (inactive)
